According to ChEMBL document CHEMBL4715693, “Synthesis and antiviral properties of novel indole-based thiosemicarbazides and 4-thiazolidinones” (Bioorg Med Chem, 2016):
In brackets after ≈: the same amount, converted by molar mass.

Key:
[1] = test system: Vesicular stomatitis virus; assay: Antiviral activity against Vesicular stomatitis virus infected in human HeLa cells assessed as reduction in virus-induced cytopathic effect incubated for 3 to 6 days by light microscopic analysis; type: functional, organism-based
Procedure, shortened: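 CPE reduction assay: virus and serial compound dilutions added together to subconfluent HeLa (vesicular stomatitis, Coxsackie B4, respiratory syncytial) or Vero (Coxsackie B4, Sindbis, Punta Toro) cultures. Incubated 3–6 days at 37 °C. Mean ± SEM of three independent tests.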

Coxsackievirus B4 [2] = assay: Antiviral activity against Human coxsackievirus B4 infected in human HeLa cells assessed as reduction in virus-induced cytopathic effect incubated for 3 to 6 days by light microscopic analysis; type: functional, organism-based; settings: Enterovirus B
Procedure, shortened: (§1)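 CPE reduction assay: virus and serial compound dilutions added together to subconfluent HeLa (vesicular stomatitis, Coxsackie B4, respiratory syncytial) or Vero (Coxsackie B4, Sindbis, Punta Toro) cultures. Incubated 3–6 days at 37 °C. […] Mean ± SEM of three independent tests.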

[3] = test system: Respiratory syncytial virus; assay: Antiviral activity against Respiratory syncytial virus infected in human HeLa cells assessed as reduction in virus-induced cytopathic effect incubated for 3 to 6 days by light microscopic analysis; type: functional, organism-based; procedure, shortened: as §1
[4] = Cytotoxicity against human HeLa cells assessed as changes in cell morphology incubated for 3 to 6 days by light microscopic analysis; type: cell-based; settings: time 3-6 day
Procedure, shortened: (§2)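 Uninfected subconfluent cells (Vero or HeLa, as named) exposed to serial compound dilutions in parallel with the CPE assays, 37 °C, 3–6 days. Cell morphology examined by light microscopy; MCC = minimal concentration causing microscopically detectable changes in morphology.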

[5] = Selectivity index, ratio of MCC for human HeLa cells to EC50 for Human coxsackievirus B4 infected in human HeLa cells; type: toxicity, cell-based
Procedure, shortened: (§3)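 HeLa cells infected concurrently with addition of serial compound dilutions, 3–6 days at 37 °C. CPE inhibition scored microscopically for EC50; MCC from minimal alteration of cell morphology by microscopy; index = MCC divided by EC50.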

Human respirovirus 3 = assay: Antiviral activity against Human parainfluenza virus 3 infected in African green monkey Vero cells assessed as reduction in virus-induced cytopathic effect incubated for 3 to 6 days by light microscopic analysis; type: functional, organism-based; settings: Human respirovirus 3, Vero
[6] = test system: Mammalian orthoreovirus 1; assay: Antiviral activity against Mammalian orthoreovirus 1 infected in African green monkey Vero cells assessed as reduction in virus-induced cytopathic effect incubated for 3 to 6 days by light microscopic analysis; type: functional, organism-based; settings: Mammalian orthoreovirus 1, Vero
Sindbis virus = assay: Antiviral activity against Sindbis virus infected in African green monkey Vero cells assessed as reduction in virus-induced cytopathic effect incubated for 3 to 6 days by light microscopic analysis; type: functional, organism-based; procedure, shortened: as §1
Coxsackievirus B4 [7] = assay: Antiviral activity against Human coxsackievirus B4 infected in African green monkey Vero cells assessed as reduction in virus-induced cytopathic effect incubated for 3 to 6 days by light microscopic analysis; type: functional, organism-based; settings: Enterovirus B; procedure, shortened: as §1
Punta Toro virus = assay: Antiviral activity against Punta Toro virus infected in African green monkey Vero cells assessed as reduction in virus-induced cytopathic effect incubated for 3 to 6 days by light microscopic analysis; type: functional, organism-based; procedure, shortened: as §1
[8] = Cytotoxicity against African green monkey Vero cells assessed as changes in cell morphology incubated for 3 to 6 days by light microscopy; type: cell-based; settings: chlorocebus sabaeus, time 3-6 day; procedure, shortened: as §2
[9] = Selectivity index, ratio of MCC for African green monkey Vero cells to EC50 for Human coxsackievirus B4 infected in African green monkey Vero cells; type: toxicity
Human alphaherpesvirus 1 = assay: Antiviral activity against Herpes simplex virus 1 infected in human HEL cells assessed as reduction in virus-induced cytopathic effect incubated for 3 to 6 days by light microscopic analysis; type: functional, cell-based; settings: Human alphaherpesvirus 1, HEL
Human alphaherpesvirus 2 = assay: Antiviral activity against Herpes simplex virus 2 infected in human HEL cells assessed as reduction in virus-induced cytopathic effect incubated for 3 to 6 days by light microscopic analysis; type: functional, cell-based; settings: Human alphaherpesvirus 2, HEL
Vaccinia virus = assay: Antiviral activity against Vaccinia virus infected in human HEL cells assessed as reduction in virus-induced cytopathic effect incubated for 3 to 6 days by light microscopic analysis; type: functional, organism-based; settings: Orthopoxvirus vaccinia
[10] = test system: Human immunodeficiency virus 1; assay: Antiviral activity against Human immunodeficiency virus 1 infected in human MT4 cells assessed as reduction in virus-induced cytopathic effect incubated for 3 to 6 days by light microscopic analysis; type: functional, organism-based; settings: Human immunodeficiency virus 1, MT4
[11] = test system: Human immunodeficiency virus 2; assay: Antiviral activity against Human immunodeficiency virus 2 infected in human MT4 cells assessed as reduction in virus-induced cytopathic effect incubated for 3 to 6 days by light microscopic analysis; type: functional, organism-based; settings: Human immunodeficiency virus 2, MT4
Influenza A virus = assay: Antiviral activity against influenza A virus infected in dog MDCK cells assessed as reduction in virus-induced cytopathic effect incubated for 3 to 6 days by light microscopic analysis; type: functional, organism-based; settings: Influenza A virus, MDCK
Procedure, shortened: (§4)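 MDCK cells, subconfluent, received influenza A or B virus together with serial compound dilutions. Incubated 3–6 days at 35 °C.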

Influenza B virus = assay: Antiviral activity against influenza B virus infected in dog MDCK cells assessed as reduction in virus-induced cytopathic effect incubated for 3 to 6 days by light microscopic analysis; type: functional, organism-based; procedure, shortened: as §4
Feline coronavirus = assay: Antiviral activity against Feline coronavirus infected in cat CRFK cells assessed as reduction in virus-induced cytopathic effect incubated for 3 to 6 days by light microscopic analysis; type: functional, organism-based; settings: Alphacoronavirus 1, CRFK
Felid alphaherpesvirus 1 = assay: Antiviral activity against Feline herpesvirus infected in cat CRFK cells assessed as reduction in virus-induced cytopathic effect incubated for 3 to 6 days by light microscopic analysis; type: functional, organism-based; settings: Felid alphaherpesvirus 1, CRFK
[12] = Cytotoxicity against human HEL cells assessed as changes in cell morphology incubated for 3 to 6 days by light microscopy; type: cell-based; settings: time 3-6 day
Procedure, shortened: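 Human embryonic lung fibroblasts incubated with serial compound dilutions alongside the antiviral assays, 37 °C, 3–6 days. Morphology inspected by light microscopy; minimal cytotoxic concentration taken as lowest concentration giving minimal morphological change.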

[13] = Cytotoxicity against dog MDCK cells assessed as changes in cell morphology incubated for 3 to 6 days by light microscopy; type: cell-based, Canis lupus familiaris; settings: time 3-6 day
[14] = Cytotoxicity against cat CRFK cells assessed as reduction in cell viability incubated for 3 to 6 days by MTS assay; type: cell-based, Felis catus; settings: crfk, time 3-6 day
Procedure, shortened: (§5)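 CRFK or MT4 cells were exposed to serial compound dilutions alongside the antiviral assays for 3–6 days at 37 °C.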

MT4 = assay: Cytotoxicity against human MT4 cells assessed as reduction in cell viability incubated for 3 to 6 days by MTS assay; type: cell-based; settings: time 3-6 day; procedure, shortened: as §5
[15] = Selectivity index, ratio of MCC for human HeLa cells to EC50 for Respiratory syncytial virus infected in human HeLa cells; type: toxicity, cell-based; procedure, shortened: as §3
[16] = Selectivity index, ratio of MCC for African green monkey Vero cells to EC50 for Sindbis virus infected in African green monkey Vero cells; type: toxicity

CNC(=S)NNC(=O)c1[nH]c2ccc(F)cc2c1-c1ccccc1
EC50 [1]: > 100 µg/mL | EC50 (Coxsackievirus B4 [2]): 2.1 µg/mL (≈ 6.13 µM) | EC50 [3]: > 100 µg/mL | MCC [4]: 20 µg/mL | selectivity ratio [5]: 9 | EC50 (Human respirovirus 3): > 100 µg/mL | EC50 [6]: > 100 µg/mL | EC50 (Sindbis virus): > 100 µg/mL | EC50 (Coxsackievirus B4 [7]): 1.7 µg/mL (≈ 4.96 µM) | EC50 (Punta Toro virus): > 100 µg/mL | MCC [8]: 20 µg/mL | selectivity ratio [9]: 12 | EC50 (Human alphaherpesvirus 1): > 100 µg/mL | EC50 (Human alphaherpesvirus 2): > 100 µg/mL | EC50 (Vaccinia virus): > 100 µg/mL | EC50 [10]: > 100 µg/mL | EC50 [11]: > 100 µg/mL | EC50 (Influenza A virus): > 100 µg/mL | EC50 (Influenza B virus): > 100 µg/mL | EC50 (Feline coronavirus): > 100 µg/mL | EC50 (Felid alphaherpesvirus 1): > 100 µg/mL | MCC [12]: 20 µg/mL | MCC [13]: 20 µg/mL | CC50 [14]: 7.5 µg/mL (≈ 21.9 µM) | CC50 (MT4): 18 µg/mL (≈ 52.6 µM)

CCCNC(=S)NNC(=O)c1[nH]c2ccc(F)cc2c1-c1ccccc1
EC50 [1]: > 100 µg/mL | EC50 (Coxsackievirus B4 [2]): 1.1 µg/mL (≈ 2.97 µM) | EC50 [3]: ≥ 2.3 µg/mL | MCC [4]: 20 µg/mL | selectivity ratio [5]: 18 | selectivity ratio [15]: ≥ 9 | EC50 (Human respirovirus 3): > 100 µg/mL | EC50 [6]: > 100 µg/mL | EC50 (Sindbis virus): 6.5 µg/mL (≈ 17.5 µM) | EC50 (Coxsackievirus B4 [7]): 1.8 µg/mL (≈ 4.86 µM) | EC50 (Punta Toro virus): > 100 µg/mL | selectivity ratio [16]: 15 | selectivity ratio [9]: 56 | EC50 (Human alphaherpesvirus 1): > 100 µg/mL | EC50 (Human alphaherpesvirus 2): > 100 µg/mL | EC50 (Vaccinia virus): > 100 µg/mL | EC50 [10]: > 100 µg/mL | EC50 [11]: > 100 µg/mL | EC50 (Influenza A virus): > 100 µg/mL | EC50 (Influenza B virus): > 100 µg/mL | EC50 (Feline coronavirus): > 100 µg/mL | EC50 (Felid alphaherpesvirus 1): > 100 µg/mL | MCC [12]: 20 µg/mL | MCC [13]: 0.8 µg/mL | CC50 [14]: 9.7 µg/mL (≈ 26.2 µM) | CC50 (MT4): 11 µg/mL (≈ 29.7 µM)

C=CCNC(=S)NNC(=O)c1[nH]c2ccc(F)cc2c1-c1ccccc1
EC50 [1]: > 100 µg/mL | EC50 (Coxsackievirus B4 [2]): 1.5 µg/mL (≈ 4.07 µM) | EC50 [3]: ≥ 4 µg/mL | MCC [4]: 20 µg/mL | selectivity ratio [5]: 13 | selectivity ratio [15]: ≥ 5 | EC50 (Human respirovirus 3): > 100 µg/mL | EC50 [6]: > 100 µg/mL | EC50 (Sindbis virus): ≥ 4 µg/mL | EC50 (Coxsackievirus B4 [7]): 2 µg/mL (≈ 5.43 µM) | EC50 (Punta Toro virus): > 100 µg/mL | MCC [8]: 20 µg/mL | selectivity ratio [16]: ≥ 5 | selectivity ratio [9]: 10 | EC50 (Human alphaherpesvirus 1): > 100 µg/mL | EC50 (Human alphaherpesvirus 2): > 100 µg/mL | EC50 (Vaccinia virus): > 100 µg/mL | EC50 [10]: > 100 µg/mL | EC50 [11]: > 100 µg/mL | EC50 (Influenza A virus): > 100 µg/mL | EC50 (Influenza B virus): > 100 µg/mL | EC50 (Feline coronavirus): > 100 µg/mL | EC50 (Felid alphaherpesvirus 1): > 100 µg/mL | MCC [12]: 20 µg/mL | MCC [13]: 4 µg/mL | CC50 [14]: 8.6 µg/mL (≈ 23.3 µM)

CCNC(=S)NNC(=O)c1[nH]c2ccc(F)cc2c1-c1ccccc1
EC50 [1]: > 100 µg/mL | EC50 (Coxsackievirus B4 [2]): 0.87 µg/mL (≈ 2.44 µM) | EC50 [3]: ≥ 4 µg/mL | MCC [4]: 20 µg/mL | selectivity ratio [5]: 23 | selectivity ratio [15]: ≥ 5 | EC50 (Human respirovirus 3): > 100 µg/mL | EC50 [6]: > 100 µg/mL | EC50 (Coxsackievirus B4 [7]): 0.4 µg/mL (≈ 1.12 µM) | EC50 (Punta Toro virus): > 100 µg/mL | MCC [8]: 20 µg/mL | selectivity ratio [16]: 6 | selectivity ratio [9]: 50 | EC50 (Human alphaherpesvirus 1): > 100 µg/mL | EC50 (Human alphaherpesvirus 2): > 100 µg/mL | EC50 (Vaccinia virus): > 100 µg/mL | EC50 [10]: > 100 µg/mL | EC50 [11]: > 100 µg/mL | EC50 (Influenza A virus): > 100 µg/mL | EC50 (Influenza B virus): > 100 µg/mL | EC50 (Feline coronavirus): > 100 µg/mL | EC50 (Felid alphaherpesvirus 1): > 100 µg/mL | MCC [12]: 20 µg/mL | MCC [13]: 4 µg/mL | CC50 [14]: 2.9 µg/mL (≈ 8.14 µM) | CC50 (MT4): 14 µg/mL (≈ 39.3 µM)
